Data: ChEMBL document CHEMBL1148625, “3-(1,1-dioxo-2H-(1,2,4)-benzothiadiazin-3-yl)-4-hydroxy-2(1H)-quinolinones, potent inhibitors of hepatitis C virus RNA-dependent RNA polymerase” (J Med Chem, 2006)

Columns and labels:
Hepatitis C virus [1] = assay: Protein binding in Huh7 cells using HCV 1b replicon by a replicon cell assay in presence of HSA; format: functional, organism-based, Hepacivirus hominis; conditions: genotype 1b, Huh-7
[2] = target: T1, Nuclear receptor subfamily 1 group I member 2 (Homo sapiens, UniProt O75469); assay: Effect on PXR activity
T1 sequence (O75469 whole entry): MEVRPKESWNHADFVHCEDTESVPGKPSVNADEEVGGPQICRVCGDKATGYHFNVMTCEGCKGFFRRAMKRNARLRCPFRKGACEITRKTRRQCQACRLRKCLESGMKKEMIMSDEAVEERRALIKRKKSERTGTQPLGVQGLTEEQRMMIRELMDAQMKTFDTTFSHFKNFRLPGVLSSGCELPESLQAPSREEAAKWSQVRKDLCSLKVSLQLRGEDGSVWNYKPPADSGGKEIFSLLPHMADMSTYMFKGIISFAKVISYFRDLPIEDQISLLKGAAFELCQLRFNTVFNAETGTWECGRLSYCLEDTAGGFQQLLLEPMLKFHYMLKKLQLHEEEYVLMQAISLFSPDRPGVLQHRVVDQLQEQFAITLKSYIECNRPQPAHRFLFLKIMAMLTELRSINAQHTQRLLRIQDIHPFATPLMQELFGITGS

[3] = Oral bioavailability in Sprague-Dawley rat at 1.3 mg/kg, iv or 3.4 mg/kg, po; format: ADME, organism-based; conditions: in vivo
Method in brief: (§1)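 Single intravenous or oral doses given to Sprague-Dawley rats. Values are reported as means: Cmax (ng/mL), half-life (min), plasma clearance (mL/min/kg), steady-state volume of distribution (L/kg) and oral bioavailability F (%).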

[4] = Cmax in Sprague-Dawley rat at 1.3 mg/kg, iv or 3.4 mg/kg, po; format: ADME, organism-based; conditions: in vivo; method in brief: as §1
[5] = Volume of distribution in cynomolgus monkey at 0.8 mg/kg, iv or 4.0 mg/kg, po; format: ADME, organism-based, Macaca fascicularis; conditions: in vivo, read-out: Vdss
Method in brief: (§2)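 Single-dose study, with separate intravenous and oral administrations at the listed mg/kg. Plasma concentrations were followed over time, and mean values were derived for Cmax, T1/2, clearance (mL/min/kg), Vdss (L/kg) and oral bioavailability (%).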

[6] = Volume of distribution in Sprague-Dawley rat at 1.3 mg/kg, iv or 3.4 mg/kg, po; format: ADME, organism-based; conditions: in vivo, read-out: Vdss; method in brief: as §1
[7] = Half life in Sprague-Dawley rat at 1.3 mg/kg, iv or 3.4 mg/kg, po; format: ADME, organism-based; conditions: in vivo; method in brief: as §1
DNA polymerase beta = DNA polymerase beta (Homo sapiens, UniProt P06746); assay: Inhibitory activity against human DNA-polymerase-beta
[8] = target: T2, RNA-directed RNA polymerase (Hepacivirus hominis, UniProt O39930); assay: Inhibitory activity against HCV 2a NS5B RNA polymerase; parameters: species or system Hepatitis C virus genotype 2
T2 sequence (O39930 whole entry): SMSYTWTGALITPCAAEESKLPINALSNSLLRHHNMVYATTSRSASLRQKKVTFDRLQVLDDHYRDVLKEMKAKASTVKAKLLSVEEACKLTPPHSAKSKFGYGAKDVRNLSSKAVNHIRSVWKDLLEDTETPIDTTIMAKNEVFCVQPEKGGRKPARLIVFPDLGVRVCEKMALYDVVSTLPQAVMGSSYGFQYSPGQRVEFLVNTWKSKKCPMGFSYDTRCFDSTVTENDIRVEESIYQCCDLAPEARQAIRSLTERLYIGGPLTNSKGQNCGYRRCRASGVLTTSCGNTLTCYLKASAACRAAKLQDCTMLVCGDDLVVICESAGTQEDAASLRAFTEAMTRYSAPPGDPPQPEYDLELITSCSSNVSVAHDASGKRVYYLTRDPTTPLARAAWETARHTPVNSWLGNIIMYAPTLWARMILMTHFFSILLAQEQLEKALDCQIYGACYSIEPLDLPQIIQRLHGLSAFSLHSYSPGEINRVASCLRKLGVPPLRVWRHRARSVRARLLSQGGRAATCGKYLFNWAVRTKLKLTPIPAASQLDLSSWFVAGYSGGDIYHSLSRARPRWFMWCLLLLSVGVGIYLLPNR

Hepatitis C virus [9] = assay: Protein binding in Huh7 cells using HCV 1b replicon by a replicon cell assay in presence of HSA and alpha-acid glycoprotein; format: functional, organism-based, Hepacivirus hominis; conditions: genotype 1b, Huh-7
[10] = Cmax in cynomolgus monkey at 0.8 mg/kg, iv or 4.0 mg/kg, po; format: ADME, organism-based, Macaca fascicularis; conditions: in vivo; method in brief: as §2
[11] = target: T2, RNA-directed RNA polymerase; assay: Inhibitory activity against HCV delta 21 NS5B RNA polymerase by SPA assay; parameters: species or system Hepatitis C virus subtype 1b
[12] = Clearance in cynomolgus monkey at 0.8 mg/kg, iv or 4.0 mg/kg, po; format: ADME, organism-based, Macaca fascicularis; conditions: in vivo; method in brief: as §2
Genome polyprotein = Genome polyprotein (GB virus-B, UniProt Q69422); assay: Inhibitory activity against virus GBV-B polymerase
Genome polyprotein, sequence (Q69422 2275-2864 limits assumed): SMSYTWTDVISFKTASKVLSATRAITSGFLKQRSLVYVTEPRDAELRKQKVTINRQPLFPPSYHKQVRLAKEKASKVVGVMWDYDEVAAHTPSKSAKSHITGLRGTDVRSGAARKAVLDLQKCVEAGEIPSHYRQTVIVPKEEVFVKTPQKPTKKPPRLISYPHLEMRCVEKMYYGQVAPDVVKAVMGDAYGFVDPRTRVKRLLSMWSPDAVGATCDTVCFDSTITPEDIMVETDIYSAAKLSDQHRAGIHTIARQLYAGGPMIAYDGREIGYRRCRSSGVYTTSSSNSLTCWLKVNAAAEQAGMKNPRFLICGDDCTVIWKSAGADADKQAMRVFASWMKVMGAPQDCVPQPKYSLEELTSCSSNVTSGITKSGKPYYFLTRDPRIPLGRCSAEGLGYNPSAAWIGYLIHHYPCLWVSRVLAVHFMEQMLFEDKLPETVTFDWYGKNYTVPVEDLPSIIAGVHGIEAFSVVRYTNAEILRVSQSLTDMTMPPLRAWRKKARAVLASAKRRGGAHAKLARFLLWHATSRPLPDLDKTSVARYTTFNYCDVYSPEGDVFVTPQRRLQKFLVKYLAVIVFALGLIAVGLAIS

[13] = target: RNA-directed RNA polymerase (Hepacivirus hominis) (UniProt O39930); assay: Inhibitory activity against HCV 3a NS5B RNA at 10 uM
RNA-directed RNA polymerase (Hepacivirus hominis), sequence (O39930 1-591): as the sequence (O39930 whole entry) above

[14] = target: T2, RNA-directed RNA polymerase; assay: Inhibitory activity against HCV 1b NS5B RNA polymerase; parameters: species or system Hepatitis C virus subtype 1b
Method in brief: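 Scintillation proximity polymerase assay with HCV NS5B (genotype 1b, J4 strain, Δ21 construct) at 50 or 10 nM. The reaction used [α-33P]GTP and GTP with 5′-biotinylated oligo(rG13)/poly(rC) in 20 mM Tris-Cl pH 7.5 containing MgCl2, KCl, DTT and 0.05% BSA. It ran 2 h at 25 °C, was stopped with an equal volume of 100 mM EDTA, then captured on streptavidin FlashPlates and counted; n = 4.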

[15] = Oral bioavailability in cynomolgus monkey at 0.8 mg/kg, iv or 4.0 mg/kg, po; format: ADME, organism-based, Macaca fascicularis; conditions: in vivo; method in brief: as §2
[16] = Oral bioavailability in Beagle dog at 0.8 mg/kg, iv or 4.0 mg/kg, po; format: ADME, organism-based, Canis lupus familiaris; conditions: in vivo; method in brief: as §2
[17] = Half life in cynomolgus monkey at 0.8 mg/kg, iv or 4.0 mg/kg, po; format: ADME, organism-based, Macaca fascicularis; conditions: in vivo; method in brief: as §2
[18] = target: T2, RNA-directed RNA polymerase; assay: Inhibitory activity against HCV 1a NS5B RNA polymerase
[19] = Half life in Beagle dog at 0.8 mg/kg, iv or 4.0mg/kg, po; format: ADME, organism-based, Canis lupus familiaris; parameters: dose 0.8 mg/kg; conditions: in vivo; method in brief: as §2
[20] = target: RNA-directed RNA polymerase (Hepacivirus hominis) (UniProt O39930); assay: Inhibition of HCV RNA replication in Huh7 cells; format: functional, cell-based; conditions: Huh-7
Method in brief: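 Huh-7 subgenomic replicon cells were seeded at 3 × 10³/well in DMEM with 10% FCS, 1% NEAA and 1 mg/mL G418, and allowed 4 h to attach. Eleven 2.5-fold DMSO dilutions were added (final 10,000 to 1.0 nM) and cells incubated 40 h. Neo RNA was measured by TaqMan RT-PCR, normalised to cyclophilin against DMSO controls; n = 8 wells per dilution.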

[21] = Cmax in Beagle dog at 0.8 mg/kg, iv or 4.0 mg/kg, po; format: ADME, organism-based, Canis lupus familiaris; conditions: in vivo; method in brief: as §2
[22] = Volume of distribution in Beagle dog at 0.8 mg/kg, iv or 4.0 mg/kg, po; format: ADME, organism-based, Canis lupus familiaris; conditions: in vivo, read-out: Vdss; method in brief: as §2
Hepatitis C virus [23] = assay: Protein binding in Huh7 cells using HCV 1b replicon by a replicon cell assay in presence of alpha-acid glycoprotein; format: functional, organism-based, Hepacivirus hominis; conditions: genotype 1b, Huh-7
Cytochrome P450 2C9 = Cytochrome P450 2C9 (Homo sapiens, UniProt P11712); assay: Inhibition of CYP2C9 isozyme; format: ADME
Cytochrome P450 2C9, sequence (P11712 whole entry): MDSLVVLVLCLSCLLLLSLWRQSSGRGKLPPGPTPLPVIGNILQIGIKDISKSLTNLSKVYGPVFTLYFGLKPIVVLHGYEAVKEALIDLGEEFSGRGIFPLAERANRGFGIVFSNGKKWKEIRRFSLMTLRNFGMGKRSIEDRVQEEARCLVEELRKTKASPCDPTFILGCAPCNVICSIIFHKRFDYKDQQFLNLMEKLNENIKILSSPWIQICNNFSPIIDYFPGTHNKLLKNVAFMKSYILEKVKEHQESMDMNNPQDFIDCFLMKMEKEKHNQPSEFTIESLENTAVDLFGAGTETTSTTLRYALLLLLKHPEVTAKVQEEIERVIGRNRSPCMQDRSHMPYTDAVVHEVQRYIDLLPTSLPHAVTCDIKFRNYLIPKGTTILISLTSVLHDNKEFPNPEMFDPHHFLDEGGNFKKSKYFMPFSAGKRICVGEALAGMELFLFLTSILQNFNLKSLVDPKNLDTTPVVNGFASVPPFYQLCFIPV

Cytochrome P450 3A4 = Cytochrome P450 3A4 (Homo sapiens, UniProt P08684); assay: Effect on CYP3A4 induction; format: ADME
Cytochrome P450 3A4, sequence (P08684 whole entry): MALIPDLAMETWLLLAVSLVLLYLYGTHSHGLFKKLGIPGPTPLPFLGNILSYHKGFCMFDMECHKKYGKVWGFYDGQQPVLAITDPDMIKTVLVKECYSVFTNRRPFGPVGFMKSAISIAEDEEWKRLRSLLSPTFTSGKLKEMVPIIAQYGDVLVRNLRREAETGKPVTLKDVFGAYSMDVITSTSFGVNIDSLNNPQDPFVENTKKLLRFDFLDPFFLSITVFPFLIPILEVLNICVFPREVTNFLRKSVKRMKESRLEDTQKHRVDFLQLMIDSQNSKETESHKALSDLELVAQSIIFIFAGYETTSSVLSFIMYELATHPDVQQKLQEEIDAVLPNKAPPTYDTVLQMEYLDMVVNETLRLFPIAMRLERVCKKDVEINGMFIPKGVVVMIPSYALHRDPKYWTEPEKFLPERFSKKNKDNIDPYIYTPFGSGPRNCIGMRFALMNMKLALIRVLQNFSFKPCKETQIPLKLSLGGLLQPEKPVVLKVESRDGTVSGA

Hepatitis C virus [24] = assay: Protein binding in Huh7 cells using HCV 1b replicon by a replicon cell assay; format: functional, organism-based, Hepacivirus hominis; conditions: genotype 1b, Huh-7
Method in brief: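 Replicon assay in Huh-7 cells run with α-acid glycoprotein, human serum albumin, or both added to the medium, to assess the effect of plasma protein binding on cellular activity.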

EC50 (Hepatitis C virus [1]): 13000 nM
EC50 [2]: 5300 nM
bioavailability [3]: 44%
Cmax [4]: 4140 ng/mL
Vd [5]: 0.11 L/kg
Vd [6]: 0.36 L/kg
half-life [7]: 3.04 h
IC50 (DNA polymerase beta): > 50000 nM
IC50 [8]: 13 nM
EC50 (Hepatitis C virus [9]): > 20000 nM
Cmax [10]: 5440 ng/mL
IC50 [11]: 10 nM
clearance [12]: 0.76 mL/min/kg
IC50 (Genome polyprotein): > 50000 nM
inhibition [13]: 60%
IC50 [14]: 10 nM
bioavailability [15]: > 53%
bioavailability [16]: > 35%
half-life [17]: 1.61 h
IC50 [18]: 49 nM
half-life [19]: 1.72 h
EC90 [20]: 207 nM
Cmax [21]: 4460 ng/mL
Vd [22]: 0.15 L/kg
EC50 (Hepatitis C virus [23]): 180 nM
IC50 (Cytochrome P450 2C9): 1000 nM
Activity (Cytochrome P450 3A4): Active
EC50 (Hepatitis C virus [24]): 38 nM
SMILES: O=c1c(C2=Nc3ccccc3S(=O)(=O)N2)c(O)c2cc(F)ccc2n1CCC1CC1
